From ChEMBL document CHEMBL1140689, “Benzyl amide-ketoacid inhibitors of HIV-integrase” (Bioorg Med Chem Lett, 2007)

target: not listed separately; test: Inhibition of HIV1 recombinant integrase; set-up: species or system Human immunodeficiency virus 1; settings: not given
Outline: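 Strand-transfer scintillation proximity readout. 5 pmol biotin-labeled substrate DNA bound to 100 μg streptavidin SPA beads. Recombinant integrase (0.26 ng) loaded onto the beads for 90 min at 37 °C, and unbound enzyme washed off. Inhibitors then added with 0.1 fmol 33P-labeled target DNA. Reaction stopped with EDTA (10 mM final). Integration measured as scintillation CPM.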

Row | IC50 [nM] | SMILES
1 | 300 | O=C(/C=C(\O)C(=O)O)NCc1ccccc1
2 | 2400 | COc1cccc(CNC(=O)/C=C(\O)C(=O)O)c1
3 | 3000 | CC(NC(=O)/C=C(\O)C(=O)O)c1ccc(F)cc1 (centres undefined)
4 | 2100 | O=C(/C=C(\O)C(=O)O)NCc1ccc([N+](=O)[O-])cc1
5 | 4200 | COc1ccc(CNC(=O)/C=C(\O)C(=O)O)cc1
6 | 200 | O=C(/C=C(\O)C(=O)O)NCc1cccc(Cl)c1Cl
7 | 7500 | COc1ccc(CNC(=O)/C=C(\O)C(=O)O)c(OC)c1
8 | 1200 | O=C(/C=C(\O)C(=O)O)NCc1cccc(F)c1
9 | 1800 | O=C(/C=C(\O)C(=O)O)NCc1ccccc1F
10 | 200 | Cc1ccc(CNC(=O)/C=C(\O)C(=O)O)cc1F
11 | 200 | O=C(/C=C(\O)C(=O)O)NCc1ccc(F)cc1
12 | 500 | COc1ccccc1CNC(=O)/C=C(\O)C(=O)O
13 | > 300000 | C[C@@H](NC(=O)/C=C(\O)C(=O)O)c1ccccc1
14 | 110 | CN(Cc1ccc(F)cc1)C(=O)/C=C(\O)C(=O)O
15 | 300 | COc1ccc(CNC(=O)/C=C(\O)C(=O)O)cc1Cl
16 | 180000 | CC(C)(C)c1ccc(CNC(=O)/C=C(\O)C(=O)O)cc1
17 | 300 | Cc1cccc(CNC(=O)/C=C(\O)C(=O)O)c1
18 | 1300 | Cc1ccccc1CNC(=O)/C=C(\O)C(=O)O
19 | 700 | O=C(/C=C(\O)C(=O)O)NCc1ccc(Cl)nc1
20 | 1100 | O=C(/C=C(\O)C(=O)O)NCc1ccc(Cl)cc1
21 | 1400 | Cc1ccc(CNC(=O)/C=C(\O)C(=O)O)cc1
22 | 1700 | O=C(/C=C(\O)C(=O)O)NCc1cc(F)cc(F)c1
23 | 1700 | O=C(/C=C(\O)C(=O)O)NCc1ccccc1Cl
24 | 24000 | C[C@H](NC(=O)/C=C(\O)C(=O)O)c1ccccc1
25 | 600 | O=C(/C=C(\O)C(=O)O)NCc1cccc(Cl)c1
26 | 9000 | O=C(/C=C(\O)C(=O)O)NCc1ccc(C(F)(F)F)cc1

system: Human immunodeficiency virus 1; test: Antiviral activity against luciferase containing HIV1 NL4-3 virus in MT2 cells; assay type: functional, organism-based; settings: Human immunodeficiency virus 1, NL4-3, MT2

Row | EC50 [nM] | SMILES
27 | 5900 | O=C(/C=C(\O)C(=O)O)NCc1ccc(F)cc1
28 | 1200 | CC1(C)OC(=O)/C(=C/C(=O)NCc2ccc(F)cc2)O1
29 | 600 | CN(Cc1ccc(F)cc1)C(=O)/C=C(\O)C(=O)O
